Test results published in ChEMBL document CHEMBL2434877, “Synthesis and SAR study of novel 3,3-diphenyl-1,3-dihydroindol-2-one derivatives as potent eIF2·GTP·Met-tRNAiMet ternary complex inhibitors” (Eur J Med Chem, 2013).
Calls of active or inactive are those of the source. The calls are words filed in the database; no cut-off is given here.

Key:
Mus musculus [1] = organism: Mus musculus; test: Inhibition of eIF2-GTP-Met-tRNAi (Met) in mouse KLN205 cells assessed as increase in CHOP mRNA expression by qRT-PCR analysis relative to DMSO-treated control; assay type: cell-based
Outline: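 CHOP mRNA measured by PCR in KLN-205 cells, triplicate in at least two independent runs. Transcript quantities normalized to 18S rRNA and expressed as fold over DMSO control.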

Mus musculus [2] = organism: Mus musculus; test: Inhibition of eIF2-GTP-Met-tRNAi (Met) in mouse KLN205 cells assessed as increase in ATF-4 expression at 40 uM by dual luciferase reporter gene assay relative to control; assay type: cell-based
Outline: (§1)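 KLN-205 cells carry firefly luciferase fused to the ATF-4 5′UTR and renilla luciferase behind a uORF-free 5′UTR. Cells treated overnight with compound at 10, 20, 40 or 80 µM, then read with a glow-type dual luciferase kit. Firefly/renilla ratio corrected for the same ratio in DMSO wells on the same plate.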

[3] = Antiproliferative activity against human CRL2351 cells after 5 days by SRB assay; assay type: functional, cell-based; settings: 120 h
Outline: (§2)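 Adherent cells plated, allowed to settle overnight, then exposed 5 days to 0.54–20 µM compound. Fixed in cold 10% TCA (4 °C, 1 h), stained with 0.4% SRB in 1% acetic acid for 1 h, dye solubilized in 10 mM Tris pH 10, A490 read. Time-zero plates used for %T/C. IC50 is the 50% growth-inhibition concentration, mean of 2 experiments each in triplicate.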

[4] = Antiproliferative activity against human CRL2813 cells after 5 days by SRB assay; assay type: functional, cell-based; settings: CRL2813, 120 h; outline: as §2
[5] = Antiproliferative activity against mouse KLN205 cells after 5 days by SRB assay; assay type: functional, cell-based; settings: 120 h; outline: as §2
MCF7 = test: Antitumor activity against human MCF7 cells xenografted in mouse assessed as regression in tumor size at 140 mg/kg, sc bid for 3 weeks relative to control; assay type: functional; settings: route subcutaneous
Mus musculus [6] = organism: Mus musculus; test: Inhibition of eIF2-GTP-Met-tRNAi (Met) in mouse KLN205 cells assessed as increase in ATF-4 expression at 80 uM by dual luciferase reporter gene assay relative to control; assay type: cell-based; outline: as §1
Mus musculus [7] = organism: Mus musculus; test: Inhibition of eIF2-GTP-Met-tRNAi (Met) in mouse KLN205 cells assessed as increase in ATF-4 expression at 10 to 80 uM by dual luciferase reporter gene assay; assay type: cell-based; outline: as §1

Compound | fold change (FC) (Mus musculus [1]) | fold change (FC) (Mus musculus [2]) | IC50 [3] [µM] | IC50 [4] [µM] | IC50 [5] [µM] | Activity (MCF7) [%] | fold change (FC) (Mus musculus [6]) | ATF-4 reporter expression relative to DMSO control (Mus musculus [7])
CC(C)(C)c1ccc(O)c(C2(c3ccccc3)C(=O)Nc3ccccc32)c1 (configuration not stated) | 3.77 | 3.7 | 3.4 | 4.8 | 14.4 | 30 | – | –
CC(C)(C)c1ccc(O)c(C2(c3ccccc3)C(=O)Nc3ccc(-c4ccc(N5CCOCC5)nc4)cc32)c1 (configuration not stated) | 20.8 | – | 1.8 | 2.5 | 13.3 | – | 15.6 | –
CC(C)(C)c1ccc(O)c(C2(c3ccc(O)cc3)C(=O)Nc3ccccc32)c1 (configuration not stated) | – | – | 2 | 4 | 17.3 | – | – | –
CC(C)(C)c1ccc(O)c(C2(c3ccc(O)cc3)C(=O)Nc3c2ccc(F)c3F)c1 (configuration not stated) | 3.09 | 2.9 | > 20 | 10.7 | 15.3 | – | – | –
COc1ccc(C2(c3cc(C(C)(C)C)ccc3OCCN3CCOCC3)C(=O)Nc3ccccc32)cc1 (racemic) | 7.1 | 6.3 | 2.65 | 2.4 | 4.3 | – | – | –
CN(C)c1ccc(C2(c3cc(C(C)(C)C)ccc3OCCN3CCOCC3)C(=O)Nc3ccccc32)cc1 (racemic) | 4.15 | 7.15 | 4.7 | 7.5 | 2.2 | – | – | –
COc1ccc(C2(c3cc(C(C)(C)C)ccc3OCCN3CCOCC3)C(=O)Nc3ccccc32)cc1OC (racemic) | – | – | > 20 | > 20 | > 20 | – | – | –
COc1ccc(C2(c3cc(C(C)(C)C)ccc3OCCN3CCOCC3)C(=O)Nc3ccccc32)cc1F (racemic) | – | – | 2.5 | 2.7 | 3.4 | – | – | –
COc1ccc(C2(c3cc(C(C)(C)C)ccc3OCCN3CCOCC3)C(=O)Nc3ccc(OC)cc32)cc1 (racemic) | – | – | 4.5 | 2.9 | 2.75 | – | – | –
COC(=O)c1cccc2c1NC(=O)C2(c1ccc(OC)cc1)c1cc(C(C)(C)C)ccc1OCCN1CCOCC1 (racemic) | – | – | 16.3 | 14.6 | 17 | – | – | inactive
COc1ccc(C2(c3cc(C(C)(C)C)ccc3OCCN3CCOCC3)C(=O)Nc3ccc(I)cc32)cc1 (racemic) | – | – | 6.1 | 2.6 | 12 | – | – | –
COc1ccc(C2(c3cc(C(C)(C)C)ccc3OCCN3CCOCC3)C(=O)Nc3ccc(OC(F)(F)F)cc32)cc1 (racemic) | 3.49 | 5.11 | 2.9 | 1.9 | 9.3 | – | – | –
CN(C)c1ccc(C2(c3cc(C(C)(C)C)ccc3OCCN3CCOCC3)C(=O)Nc3c2ccc(F)c3F)cc1 (racemic) | – | – | 4 | 11 | 15.7 | – | – | –
C#CCOc1ccc(C(C)(C)C)cc1C1(c2ccccc2)C(=O)Nc2ccccc21 (racemic) | – | – | 17.5 | > 20 | > 20 | – | – | –
CC(C)(C)c1ccc(OCC(=O)O)c(C2(c3ccccc3)C(=O)Nc3ccccc32)c1 (racemic) | – | – | > 20 | > 20 | > 20 | – | – | inactive
COc1ccc(C2(c3cc(C(C)(C)C)ccc3O)C(=O)Nc3ccccc32)cc1 (racemic) | 4.09 | 5.6 | 2.65 | 2.75 | 15.7 | – | – | –
CN(C)c1ccc(C2(c3cc(C(C)(C)C)ccc3O)C(=O)Nc3ccccc32)cc1 (racemic) | – | – | 2.3 | 11 | 10.9 | – | – | –
CC(C)(C)c1ccc(O)c(C2(c3ccc(CN4CCOCC4)cc3)C(=O)Nc3ccccc32)c1 (racemic) | 4.68 | – | 7.3 | 7.8 | 17.3 | – | 12.4 | –
Cc1cc(C2(c3cc(C(C)(C)C)ccc3O)C(=O)Nc3ccccc32)ccc1Cl (racemic) | – | – | 2.9 | 2.9 | 4.3 | – | – | –
CC(C)(C)c1ccc(O)c(C2(c3cccnc3)C(=O)Nc3ccccc32)c1 (racemic) | – | – | 6.4 | 11.5 | > 20 | – | – | –
CC(C)(C)c1ccc(O)c(C2(c3ccccc3)C(=O)Nc3ccc(I)cc32)c1 (racemic) | 4.36 | 7.2 | 3.5 | 2.8 | 14.9 | – | – | –
CC(C)(C)c1ccc(O)c(C2(c3ccccc3)C(=O)Nc3ccc(OC(F)(F)F)cc32)c1 (racemic) | – | – | 2.5 | 1 | 8 | – | – | –
CC(C)(C)c1ccc(O)c(C2(c3ccccc3)C(=O)Nc3ccc4ncsc4c32)c1 (racemic) | – | – | 2.2 | 0.95 | 8 | – | – | inactive
COc1ccc(C2(c3cc(C(C)(C)C)ccc3O)C(=O)Nc3c2ccc(F)c3F)cc1 (racemic) | – | – | 0.95 | 3 | 12.3 | – | – | inactive
COc1ccc(C2(c3cc(C(C)(C)C)ccc3O)C(=O)Nc3ccc(OC)cc32)cc1 (racemic) | – | – | 2.9 | 11.1 | 14.3 | – | – | inactive
COC(=O)c1cccc2c1NC(=O)C2(c1ccc(OC)cc1)c1cc(C(C)(C)C)ccc1O (racemic) | – | – | 3.4 | 12.2 | > 20 | – | – | –
CC(C)(C)c1ccc(OCCN2CCOCC2)c(C2(c3ccccc3)C(=O)Nc3ccccc32)c1 (racemic) | – | – | 3.35 | 2.4 | 6.8 | – | – | –
CN(C)CCOc1ccc(C(C)(C)C)cc1C1(c2ccccc2)C(=O)Nc2ccccc21 (racemic) | – | – | 1.4 | 2.4 | 1.2 | – | – | –
CC(C)(C)c1ccc(OCCN2CCNCC2)c(C2(c3ccccc3)C(=O)Nc3ccccc32)c1 (racemic) | – | – | 0.9 | 12.8 | 1.2 | – | – | inactive
